Bioassay records from PubChem BioAssay.
Most compounds without a hit are left out; they make up all but 5.1% or so of the library.
STAT1 activator – increases IFN-gamma driven STAT1 reporter signal. NIH 3T3 STAT1-luciferase reporter, luminescence; 100% = IFN-gamma alone, no compound. activation (% of control), % at 5.5 µM. hit rate 2.6% among 200,000. AID 932;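 active means activation above the screen-wide mean activation plus 3 SD, cut at about 130% in these data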
STAT3 inh-1 – inhibitors of IL-6 induced STAT3 signaling; U3A cells, IL-6 STAT3-luciferase reporter, luminescence; host cell line lacks STAT1; inhibition, % at 5.5 µM; hit rate 0.89% among 190,000; AID 862;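 active means inhibition above the mean inhibition across all screened compounds plus 3 SD, cut at about 44% in these data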
NF-kB expr up – raises NF-kB expression in human neuronal cells | AID 1239 | hit rate 1.6% among 190,000 | fold change at 12.5 µM | NF-kB reporter expression; hits give high values; in the data active means fold change above about 3.3
STAT1 inh – reduces IFN-gamma driven STAT1 reporter signal | NIH 3T3 STAT1-luciferase reporter, luminescence | inhibition, % at 5.5 µM | hit rate 0.35% among 200,000 | AID 920;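 active means inhibition above a set limit, the mean inhibition across all tested compounds plus 3 SD, cut at about 34% in these data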
STAT3 act – activators of IL-6 induced STAT3 signaling. U3A cells, IL-6 STAT3-luciferase reporter, luminescence; 100% = signal with IL-6 EC80 alone. activation (% of control), % at 5.6 µM. hit rate 0.91% among 190,000. AID 871;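 active means activation above the screen-wide mean of compound activation plus 3 SD, cut at about 130% in these data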
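Test system: STAT3-luciferase reporter U3A cells; Detection: reporter luminescence signal; Times: 1 h compound pre-exposure, 6 h IL-6 stimulation, 37 °C; Benchmarks: IL-6-only high control; Also added: IL-6 stimulus at 33 ng/mL final.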
APP 5'UTR act – activates APP 5'UTR luciferase reporter; SH-SY5Y APP 5'UTR luciferase reporter, luminescence; zero percent = DMSO vehicle wells; activation, % at 2 µM; hit rate 1% among 190,000; AID 1276;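 active means activation above a set limit, based on mean plus 3 SD of controls, cut at about 140% in these data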
STAT3 inh-2 – STAT3 inhibition, confirmation assay; shares compounds with STAT3 inh-1; U3A cells, IL-6 STAT3 luciferase reporter, luminescence; cell line lacks STAT1; inhibition, % at 5.7 µM; hit rate 45% among 1,200; AID 1265;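 active means inhibition above the hit cutoff computed for the primary STAT3 screen, cut at about 44% in these data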
NFkB inh STAT3ct – counter-screen for STAT3 inhibitors: NF-kappaB inhibition; shares compounds with STAT3 inh-1; HEK293T NF-kB luciferase reporter, TNF-alpha induced; inhibition, % at 5.7 µM; hit rate 36% among 1,200;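 active means inhibition above the mean of solvent-only control wells plus 3 SD, cutoff set per campaign, cut at about 13% in these data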
STAT1 inh STAT3c – STAT1 inhibition in STAT3 inhibitor counter-screen; shares compounds with STAT3 inh-1; NIH 3T3 STAT1-luciferase reporter, IFN-gamma induced, luminescence; inhibition, % at 5.7 µM; hit rate 27% among 1,200; AID 1317;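 active means inhibition above the mean plus 3 SD of solvent-only control wells, limit set per screening run, cut at about 16% in these data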
Each line names hits and unclear results; the compound was inactive in the other large screens (follow-up assays come after a bar, where shown).

O=C(Oc1cccc(Nc2ncnc3ccccc23)c1)c1ccccc1Cl	STAT3 inh-1 54 | STAT3 inh-2 48 | NFkB inh STAT3ct inactive | STAT1 inh STAT3c inactive
COc1ccc(/C=C/C(=O)Nc2ccc3c(c2)CCC3)cc1OC	none
O=C(c1cccn2c(=O)c3ccccc3nc12)N1CCN(c2ccccn2)CC1	STAT3 inh-1 51.4 | STAT3 inh-2 inactive | NFkB inh STAT3ct inactive | STAT1 inh STAT3c inactive
CCN(c1ccccc1)S(=O)(=O)c1ccc(C(=O)Nc2nnc(-c3ccco3)o2)cc1	none
O=C(Nc1cccnc1)c1cccnc1	none
CCN(CC)S(=O)(=O)c1ccc(C(=O)Nc2ccc(Cc3ccncc3)cc2)cc1	STAT3 inh-1 64 | STAT3 inh-2 61 | NFkB inh STAT3ct 16 | STAT1 inh STAT3c 16
Cc1ccn2cc(CCNC(=O)C3CCCCC3)nc2c1	none
Cc1ccc(-c2nc3cc(N)ccc3o2)cc1	STAT3 inh-1 59.4, NF-kB expr up 5.43 | STAT3 inh-2 inactive | NFkB inh STAT3ct inactive | STAT1 inh STAT3c inactive
Cc1cc(C(=O)CN2C(=O)C(=O)N(CC(C)C)C2=O)c(C)n1-c1ccccc1F	none
COc1ccc(NC(=O)Cc2c(F)cccc2Cl)cc1	none
CCOC(=O)CC(=O)CSc1nc(-c2cccnc2)ccc1C#N	none
COC(=O)c1nn(-c2ccc(-c3ccccc3)cc2)cc1O	STAT3 inh-1 73.7, NF-kB expr up 4.6, APP 5'UTR act 156.3 | STAT3 inh-2 inactive | NFkB inh STAT3ct inactive | STAT1 inh STAT3c inactive
Cc1c(C(=O)Nc2ccc3c(c2)OCCO3)sc2nc(-c3ccccc3)cn12	STAT3 inh-1 51, STAT1 inh 34 | STAT3 inh-2 inactive | NFkB inh STAT3ct inactive | STAT1 inh STAT3c inactive
CC(C)COC(=O)c1ccc2c(c1O)C(=O)c1ccccc1C2=O	STAT3 inh-1 46.4 | STAT3 inh-2 inactive | NFkB inh STAT3ct inactive | STAT1 inh STAT3c inactive
Cc1c(C(C)C)c(=O)n(-c2ccc(S(=O)(=O)NCc3ccccc3)cc2)n1C	STAT3 inh-1 81.1 | STAT3 inh-2 79.7 | NFkB inh STAT3ct 29.6 | STAT1 inh STAT3c 21.1
CCN1C=C(Cc2ccc(F)cc2)C2=C(C1)C(c1ccc(F)cc1)C(C#N)=C(N)O2 (stereo not drawn)	none
O=C(COc1ccc(Br)cc1Br)NC1CCCC1	STAT1 activator 141, STAT3 inh-1 49 | STAT3 inh-2 53 | NFkB inh STAT3ct inactive | STAT1 inh STAT3c inactive
CN=c1scc(C)n1/N=C/c1ccc2c(c1)OCO2	STAT3 inh-1 48.9, NF-kB expr up 8.6, APP 5'UTR act 208.6 | STAT3 inh-2 inactive | NFkB inh STAT3ct inactive | STAT1 inh STAT3c inactive
NS(=O)(=O)c1ccc(CCNc2ncnc3sccc23)cc1	STAT3 inh-1 53.8 | STAT3 inh-2 47.5 | NFkB inh STAT3ct inactive | STAT1 inh STAT3c 23.1
Cc1csc(NC(=O)c2cc3c(s2)CCCC3)n1	STAT3 inh-1 86, APP 5'UTR act 165 | STAT3 inh-2 55 | NFkB inh STAT3ct inactive | STAT1 inh STAT3c inactive
CC(=O)Nc1ccc(SCC(=O)c2cc(C)n(-c3ccccc3F)c2C)cc1	STAT1 activator 145, STAT3 inh-1 54 | STAT3 inh-2 inactive | NFkB inh STAT3ct inactive | STAT1 inh STAT3c inactive
Cc1cc(-n2c(C)cc(C(=O)CSc3ncnc4ccccc34)c2C)no1	STAT3 inh-1 75 | STAT3 inh-2 75 | NFkB inh STAT3ct 25 | STAT1 inh STAT3c 23
CCOC(=O)C1CCCCN1C(=O)CCc1c(C)nc2cc(-c3ccccc3)nn2c1C (stereo not drawn)	STAT3 inh-1 49 | STAT3 inh-2 inactive | NFkB inh STAT3ct inactive | STAT1 inh STAT3c inactive
Cc1nc(C)c(C(=O)Nc2ncc([N+](=O)[O-])s2)o1	STAT3 inh-1 67.7 | STAT3 inh-2 inactive | NFkB inh STAT3ct inactive | STAT1 inh STAT3c inactive
O=C(Nc1ccc(Oc2ccccc2)cc1)c1cnc2n(c1=O)CCS2	STAT3 inh-1 78 | STAT3 inh-2 73 | NFkB inh STAT3ct inactive | STAT1 inh STAT3c inactive
CC(=O)c1ccc(OCCCC(=O)Nc2cccc(S(=O)(=O)N(C)C)c2)cc1	none
Brc1ccc2ncnc(NCc3ccccc3)c2c1	none
O=C(COC(=O)c1cncc(Br)c1)Nc1ccc2c(c1)OCO2	none
c1ccc2sc(NN=C3CCCCCC3)nc2c1	STAT3 inh-1 75.4, STAT1 inh 34.3, APP 5'UTR act 149.1 | STAT3 inh-2 inactive | NFkB inh STAT3ct inactive | STAT1 inh STAT3c inactive
[O-]/[N+](=C/c1cccnc1)c1ccc(Br)cc1	none
COc1ccc(Cn2c(=O)c3cccnc3n(Cc3ccc([N+](=O)[O-])cc3)c2=O)cc1	none
O=C(NCCN1CCOCC1)c1cn(-c2ccccc2)nc1-c1cccs1	none
O=C(Nc1cccc(O)c1)c1noc2c1CCCCC2	STAT3 inh-1 83.1 | STAT3 inh-2 72.1 | NFkB inh STAT3ct 28.9 | STAT1 inh STAT3c inactive
CCOc1ccc2nc3sc(C(=O)N4CCOCC4)c(N)c3cc2c1	STAT3 inh-1 56.3, APP 5'UTR act 219.7 | STAT3 inh-2 inactive | NFkB inh STAT3ct inactive | STAT1 inh STAT3c inactive
O=C(Nc1ccncc1)c1ccc2c(c1)C(=O)N(C1CCCCC1)C2=O	STAT3 inh-1 75 | STAT3 inh-2 66 | NFkB inh STAT3ct inactive | STAT1 inh STAT3c inactive
CCOc1ccccc1-n1c(CNc2ccc(F)cc2)nnc1SCC(=O)NCc1ccco1	none
O=C(Oc1ccccc1N1C(=O)C2CCCCC2C1=O)c1ccccc1 (stereo not drawn)	STAT3 inh-1 67.8 | STAT3 inh-2 45.6 | NFkB inh STAT3ct inactive | STAT1 inh STAT3c inactive
Cc1ccc(Nc2nc(N)nc(CSCCO)n2)cc1	none
O=C(/C=C/c1cccs1)Nc1ccncc1	none
CC[n+]1ccccc1/C=C/c1ccc(N(C)C)cc1	STAT3 inh-1 68 | STAT3 inh-2 60 | NFkB inh STAT3ct inactive | STAT1 inh STAT3c inactive
COc1ccc2cc(-c3cc(C(=O)OCC(=O)NC4CCS(=O)(=O)C4)c4ccccc4n3)ccc2c1 (stereo not drawn)	STAT3 inh-1 62 | STAT3 inh-2 inactive | NFkB inh STAT3ct inactive | STAT1 inh STAT3c inactive
COc1ccc(-c2nc(NC3=NCCCCC3)sc2C)cc1	none
CCCCCNCc1cccn1C	none
CCCNC(=O)c1ccc(-c2nc3ccccc3s2)s1	STAT3 inh-1 75.1, NF-kB expr up 4.58, APP 5'UTR act 155.0 | STAT3 inh-2 44.7 | NFkB inh STAT3ct inactive | STAT1 inh STAT3c inactive
